# Results taken from the RNAGym collection of RNA variant scans (doi:10.1126/science.aae0568).
# Variants at the floor of the assay were thinned out.
# B1: tRNA (parent)
# chain: GUUCCGUUGGCGUAAUGGUAACGCGUCUCCCUCCUAAGGAGAAGACUGCGGGUUCGAGUCCCGUACGGAACG
# Variants of: B1
# Test: yeast fitness relative to wild type (ratio to wild type); higher = fitter; tRNA-Arg(CCU), competitive growth, 37 C, YPD
# Summary of the method: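 Amplicons of the tRNA-Arg(CCU) gene were sequenced, 100-nucleotide paired-end, from the start population and from each end population of a pooled yeast competition. The competition, in six parallel replicates, lasted 24 hours in YPD at 37°C. Fitness relative to wild type was calculated from changes in genotype frequencies. Genotypes had to have ≥ 100 starting reads, and estimates < 0.5 were set to 0.5.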
row,Variant,yeast fitness
1,U19A C24U G25C C49U,≤ 0.5
2,G18C U53C A57C,≤ 0.5
3,U19A C24G C33G C34G G51A,0.531
4,U19A A57U G67C,0.556
5,G18C C22U C29A A42G,0.541
6,G18C C60G A65G,0.544
7,G18C A36G A37C,≤ 0.5
8,G18C A20U C31U G48A C55U G68U,0.586
9,G18C A45U G56U U64A A69C,0.786
10,G18C A36G C61A,≤ 0.5
11,G18C A21G C66A,≤ 0.5
12,U19A A36U C61U,≤ 0.5
13,G18C C49U A69U,≤ 0.5
14,G18A G50C C55G,≤ 0.5
15,G18A G68U,0.711
16,G18A G68A,0.795
17,G18C U19A U28G A40C C62G C66G,≤ 0.5
18,G18U C24U A69U,≤ 0.5
19,G18C C60G A70C,≤ 0.5
20,G18C C29U G50C,≤ 0.5
21,G18A G58C G68A,≤ 0.5
22,G18C U19A U28G A40C,≤ 0.5
23,G18C A36U,0.551
24,G18C A36G,0.769

row,Variant,yeast fitness
1,G18C A21U C24U U28A,0.629
2,G18C A20U C34U A40C C49U U64C C66U,0.549
3,G18C A36U C61A G63C,≤ 0.5
4,U19A C24U C33U C49U,≤ 0.5
5,U19A A36G C46A,0.69
6,G18C G23A G25C A37G A43C C55G C62A G68A,≤ 0.5
7,G18C A21G U47A G67C,0.53
8,U19A C27U U28C C55U,≤ 0.5
9,G18C U19G C27U A43U,≤ 0.5
10,G18C C30A,0.642
11,G18C C30G,≤ 0.5
12,U19A A45U A69U,0.739
13,G18C C29U C34U G58C,≤ 0.5
14,G18C C27U,0.71
15,G18C C27G,0.61
16,G18C C27A,0.555
17,G18C A21U C30G A69C,0.555
18,U19A C24A G48C,≤ 0.5
19,G18C C60U A70U,≤ 0.5
20,G18C A20G C29A C49U,≤ 0.5
21,G18C G50A U59C,≤ 0.5
22,G18C A40C C61U,≤ 0.5
23,U19A C27U G44C G48C C66U,≤ 0.5
24,G18A G51C G63A,≤ 0.5

row,Variant,yeast fitness
1,G18C C22U C31A C61G,≤ 0.5
2,G18C U32C A57U,≤ 0.5
3,G18A G52C G67U A69U,≤ 0.5
4,G18C G25C U28G A42G C49U A57U,0.557
5,G18C G56C C62U,≤ 0.5
6,U19A A65C C66G,≤ 0.5
7,G18C A57C,0.627
8,U19A A21G A43C G51C G68C,≤ 0.5
9,U19A C27U U59A A65C G67U,0.575
10,G18C A65U,0.691
11,U19A A21G C29G,0.543
12,G18C C27A C55U G63C,≤ 0.5
13,U19A A20G C24U A43G G48C,≤ 0.5
14,G18A G52A C55G,0.571
15,U19A A40U,1.07
16,G18C U53G C60A,≤ 0.5
17,G18C C24U A43C C46U G63C C66U,≤ 0.5
18,G18C U19C C29A C30G,≤ 0.5
19,G18C U64A,0.593
20,U19A A70G,0.913
21,G18C C30G A65C,0.541
22,U19A C27U A42U A45G U64A,≤ 0.5
23,U19A C29A G67A,≤ 0.5
24,G18C C24A U32C,0.55

row,Variant,yeast fitness
1,G18C C29U G39A C49U G56C,≤ 0.5
2,G18C C24A,≤ 0.5
3,G18C C24U,0.641
4,U19A C24G C27G C31G C34G A37C A57G C61G,0.576
5,U19A A37G,0.657
6,G18U U26A U47C,≤ 0.5
7,G18C C24U A40U G56A A65G C66U,≤ 0.5
8,U19A A36U A45U C49U U64A A70U,0.788
9,G18C A45U G50C C55G U64C,≤ 0.5
10,G18C C22U U26G C30G C55G C66A,≤ 0.5
11,G18C C24G C49G C61U,≤ 0.5
12,G18C A45G G50U U53A,≤ 0.5
13,U19A A36C A40G A57C,≤ 0.5
14,U19A A37U G68U,≤ 0.5
15,U19A A43G A57C A65U,≤ 0.5
16,G18C A57G U59A C62U,≤ 0.5
17,G18A U19C C22U,0.641
18,G18C A21U C27U,≤ 0.5
19,G18A U26G C55U C60G,0.512
20,U19A,1
21,U19A C27U C49U C55U,0.525
22,G18C C55U G67C,0.565
23,G18C A40G A42G G58C,≤ 0.5
24,G18C G67U,0.632

row,Variant,yeast fitness
1,G18C G67A,0.728
2,G18C G67C,0.656
3,G18C G52C,0.819
4,G18C A37G,0.577
5,G18C A37C,0.641
6,G18A U28C G50U,≤ 0.5
7,G18C G39C,0.683
8,G18C G25A G38C G41A,≤ 0.5
9,G18U U26A G56A G67A,0.578
10,G18C C31U C46U,≤ 0.5
11,U19A A42G G68U,≤ 0.5
12,U19A C22G A42G U54A G67A,≤ 0.5
13,U19A A20G C29A A40C G50C,≤ 0.5
14,G18A U28A A42G A45C,≤ 0.5
15,G18C C30U U64A,≤ 0.5
16,G18A U35A A40G C61U,≤ 0.5
17,G18C C30U A45C A69U,≤ 0.5
18,G18C U19G A20G C33A U35C,≤ 0.5
19,G18C C46U,0.626
20,G18C C46A,0.726
21,G18U A45G,0.758
22,U19A C24G C27U C30A G52C,0.571
23,G18U U32C A57G,0.568
24,G18C C22G,0.682

row,Variant,yeast fitness
1,G18C C22U,0.558
2,G18U A20U,0.722
3,G18A G51A,0.625
4,G18C C34G A45C,≤ 0.5
5,G18C G51A C66A,0.537
6,G18C U32G A57C C62U,≤ 0.5
7,G18A U26G G50C C62A G63C,≤ 0.5
8,G18C C29G U47C,≤ 0.5
9,G18C C24G A70G,≤ 0.5
10,G18C G23A G25C A37G A43C C55G,≤ 0.5
11,G18A G50C G58C C60U C66G,≤ 0.5
12,G18C G23A G25C A37G A43C A65C,≤ 0.5
13,G18A U19A G56A C60U C61G,≤ 0.5
14,G18C U35A A65C,≤ 0.5
15,G18C C22G G39A,≤ 0.5
16,U19A A37U G41C G67A,≤ 0.5
17,U19A C27G C31U A70G,≤ 0.5
18,G18C C24G C34U C49A,≤ 0.5
19,G18C C33G C49G,≤ 0.5
20,G18C C22U C34G A43U,≤ 0.5
21,U19A A20U G51C,0.836
22,U19A C24U U64C,0.689
23,G18C U53A,≤ 0.5
24,G18C G56A,0.739

row,Variant,yeast fitness
1,G18C G56C,0.524
2,G18C C60G,≤ 0.5
3,G18C C31G A36C A45G A65G,0.595
4,G18C C30G U32C,≤ 0.5
5,U19A A40G G51A,≤ 0.5
6,G18A U32C A65G,0.535
7,U19A C24G G52C U64G,0.535
8,U19A C24A C30G C34U G51A G52C C66U,≤ 0.5
9,G18C A37G G51A C61U C66A,≤ 0.5
10,G18C G44U,0.554
11,G18C G44C,0.637
12,U19A A43U C62U,0.771
13,G18C A21C C30G C46G,≤ 0.5
14,G18C C29U A69C,≤ 0.5
15,G18A G52A A65C,≤ 0.5
16,U19A A43U C46G,0.658
17,G18C U47C G51A,≤ 0.5
18,G18A U19A G63A,≤ 0.5
19,U19A A21U C24A U28C U53C C60G,≤ 0.5
20,U19A A43G,0.867
21,G18C G51A A57G C66A,≤ 0.5
22,G18C G23A,≤ 0.5
23,G18C G23C,0.577
